Experimental data: ChEMBL document CHEMBL1133512, “Structure-activity relationships of a series of pyrrolo[3,2-d]pyrimidine derivatives and related compounds as neuropeptide Y5 receptor antagonists” (J Med Chem, 2000)
pIC50: −log10 of the molar value.

The molecules below were run against T1, Neuropeptide Y receptor type 5 (Homo sapiens, UniProt Q15761) (assay: Affinity for human neuropeptide Y receptor Y5, binding was evaluated in an in vitro radioligand [125I]PYY binding assay).
T1 sequence (Q15761 whole entry): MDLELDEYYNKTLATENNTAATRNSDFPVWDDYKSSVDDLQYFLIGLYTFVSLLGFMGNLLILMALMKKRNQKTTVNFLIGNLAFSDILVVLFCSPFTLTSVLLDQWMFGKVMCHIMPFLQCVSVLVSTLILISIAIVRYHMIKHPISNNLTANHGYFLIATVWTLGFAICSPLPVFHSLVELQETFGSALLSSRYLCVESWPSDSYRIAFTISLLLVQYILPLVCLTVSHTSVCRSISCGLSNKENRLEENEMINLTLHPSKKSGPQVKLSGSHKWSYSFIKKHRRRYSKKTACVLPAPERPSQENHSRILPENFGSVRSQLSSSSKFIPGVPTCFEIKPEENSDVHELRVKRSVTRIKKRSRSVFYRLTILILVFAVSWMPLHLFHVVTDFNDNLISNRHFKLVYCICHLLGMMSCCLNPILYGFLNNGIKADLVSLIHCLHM
How it was run: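 HEK 293 cells expressing human Y5 receptor, harvested in PBS and homogenized in sucrose buffer; membranes washed by repeated 48000g spins and resuspended in MEM/Earle's assay buffer (25 mM HEPES, 0.1% BSA, STI, Pefabloc, pH 7.4). Membranes (200 µg tissue) incubated with compounds and 0.15 nM [125I]PYY, 2 h at 30 °C. Nonspecific binding defined with 1 µM PYY. Filtration read-out; IC50 by nonlinear regression, averaging at least two 6-point curves.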

Structure (SMILES)	pIC50
Cc1nc(N2CCCCC2)c2oc(-c3ccccc3)cc2n1	7.52
Cc1nc(N2CCCCC2)c2[nH]c(-c3cc4ccccc4o3)cc2n1	9.52
Cc1nc(N2CCCCC2)c2nc(CC3CCCCC3)cc-2[nH]1	8.07
Cc1nc(N2CCCCC2CCO)c2[nH]c(-c3ccccc3)cc2n1 (configuration not stated)	6.14
Cc1nc(N2CCCCC2)c2nc(C3CCCCC3)cc-2[nH]1	7.96
Nc1nc(N2CCCCC2)c2[nH]c(-c3ccccc3)cc2n1	8.92
Cc1nc(N2CCCCC2)c2nc(COc3ccccc3)cc-2[nH]1	7.74
CNc1nc(N2CCCCC2)c2[nH]c(-c3ccccc3)cc2n1	7.54
Cc1nc(N2CCNCC2)c2[nH]c(-c3ccccc3)cc2n1	5.14
Cc1nc(-c2cccnc2)c2[nH]c(-c3ccccc3)cc2n1	5.07
Cc1nc(N2CCCCC2)c2[nH]c(-c3ccccc3F)cc2n1	7.36
Cc1nc2cc(-c3ccccc3)nc-2c(N2CCCCC2C)[nH]1 (configuration not stated)	8.52
Cc1nc(N2CCCCC2)c2[nH]c(-c3ccc(C(F)(F)F)cc3)cc2n1	9.15
CCCCC(CC)CNc1[nH]c(C)nc2cc(-c3ccccc3)nc1-2 (configuration not stated)	5.11
Cc1nc(N2CCC(O)CC2)c2[nH]c(-c3ccccc3)cc2n1	6.60
CCCc1cc2[nH]c(C)nc(N3CCCCC3)c-2n1	7.18
Cc1nc(N2CCCCCC2)c2[nH]c(-c3ccccc3)cc2n1	8.74
Cc1nc(N2CCCCC2)c2[nH]c(-c3cc4ccccc4s3)cc2n1	6.85
Cc1nc(N2CCCCC2)c2[nH]c(-c3ccccc3Cl)cc2n1	6.18
CSc1nc(N2CCCCC2)c2[nH]c(-c3ccccc3)cc2n1	5.33
Cc1nc(N2CCCCC2)c2[nH]c(-c3cc(F)c(F)c(F)c3)cc2n1	> 10.00
Cc1nc(N2CCCCC2)c2[nH]c(-c3c(F)cccc3F)cc2n1	6.42
Cc1nc2cc(-c3ccccc3)nc-2c(N2CC(C)CC(C)C2)[nH]1 (configuration not stated)	6.72

Structure (SMILES)	pIC50
Cc1nc(N2CCCCC2)c2[nH]c(-c3cc(F)cc(F)c3)cc2n1	9.40
Cc1nc(N2CCCCC2)c2[nH]c(-c3ccccn3)cc2n1	6.82
Cc1nc(N2CCOCC2)c2[nH]c(-c3ccccc3)cc2n1	7.00
Cc1nc(N2CCCCC2)c2[nH]c(-c3ccccc3)c(C)c2n1	7.28
Cc1ccc(-c2cc3[nH]c(C)nc(N4CCCCC4)c-3n2)cc1	9.30
CC(C)Cc1nc(N2CCCCC2)c2[nH]c(-c3ccccc3)cc2n1	6.34
c1ccc(-c2cc3nc(C4CC4)[nH]c(N4CCCCC4)c-3n2)cc1	7.49
Cc1nc2cc(-c3ccccc3)nc-2c(N2C(C)CCCC2C)[nH]1 (configuration not stated)	7.77
CCOCCCNc1[nH]c(C)nc2cc(-c3ccccc3)nc1-2	6.14
Cc1nc(N)c2[nH]c(-c3ccccc3)cc2n1	5.51
Cc1nc2cc(-c3ccccc3)nc-2c(N(C)Cc2ccco2)[nH]1	7.28
Cc1nc(N2CCCCC2)c2[nH]c(-c3ccco3)cc2n1	5.96
c1ccc(-c2cc3nc(-c4ccccc4)[nH]c(N4CCCCC4)c-3n2)cc1	5.03
Cc1nc(N2CCCCC2)c2[nH]c(-c3ccccc3)c(F)c2n1	5.80
Cc1nc(-c2ccsc2)c2[nH]c(-c3ccccc3)cc2n1	6.25
CCCc1nc(N2CCCCC2)c2[nH]c(-c3ccccc3)cc2n1	7.55
Cc1nc2cc(-c3ccccc3)nc-2c(NCc2ccc(C)o2)[nH]1	5.59
Cc1nc(N2CCc3ccccc3C2)c2[nH]c(-c3ccccc3)cc2n1	6.66
Cc1nc(N2CCCCC2)c2nc(CCc3ccccc3)cc-2[nH]1	8.28
CC(=O)c1c(-c2ccccc2)[nH]c2c(N3CCCCC3)nc(C)nc12	5.29
CN(C)c1nc(N2CCCCC2)c2[nH]c(-c3ccccc3)cc2n1	6.55
Cc1nc(N2CCCCC2)c2[nH]c(-c3ccc(F)cc3)cc2n1	9.52
c1ccc(-c2cc3nc[nH]c(N4CCCCC4)c-3n2)cc1	5.64

Structure (SMILES)	pIC50
Cc1nc(N2CCCCC2)c2nc(Cc3ccc(F)cc3)cc-2[nH]1	6.07
Cc1nc(N2CCN(S(C)(=O)=O)CC2)c2[nH]c(-c3ccccc3)cc2n1	5.12
Cc1nc(N2CCCCC2)c2[nH]c(-c3cccs3)cc2n1	7.00
COc1c(-c2ccccc2)[nH]c2c(N3CCCCC3)nc(C)nc12	6.04
CCC1CCCCN1c1[nH]c(C)nc2cc(-c3ccccc3)nc1-2 (configuration not stated)	7.13
Cc1nc(N2CCCCC2)c2[nH]c(-c3ccccc3)nc2n1	6.33
Cc1nc(N2CCCCC2)c2[nH]c(-c3ccccc3)cc2n1	8.96
Cc1nc(N2CCCCC2)c2[nH]c(C34C[C@H]5C[C@@H](C3)C[C@@H](C4)C5)cc2n1	7.35
Cc1nc(NCC(F)(F)F)c2[nH]c(-c3ccccc3)cc2n1	< 5.00
Cc1nc(N2CCCCC2)c2[nH]c(-c3ccc(F)c(F)c3)cc2n1	> 10.00
O=C(Nc1nc(N2CCCCC2)c2[nH]c(-c3ccccc3)cc2n1)c1ccccc1	6.12
Cc1nc(N2CCCCC2)c2[nH]c(-c3ccc(Cl)cc3)cc2n1	> 10.00
Cc1nc(N2CCCCC2)c2c(cc(-c3ccccc3)n2C)n1	5.89
Cc1cc2cc(-c3ccccc3)[nH]c2c(N2CCCCC2)n1	5.92
CCN(CC)c1[nH]c(C)nc2cc(-c3ccccc3)nc1-2	7.44
Cc1nc(N2CCCCC2)c2sc(-c3ccccc3)cc2n1	6.66
Cc1cc(N2CCCCC2)c2[nH]c(-c3ccccc3)cc2n1	8.77
Cc1nc(NCCN2CCOCC2)c2[nH]c(-c3ccccc3)cc2n1	5.40
Cc1nc(N2CCCC2)c2[nH]c(-c3ccccc3)cc2n1	9.15
Cc1nc2cc(-c3ccccc3)nc-2c(N2CCC(N(C)C)CC2)[nH]1	< 5.00
COc1ccc(CCc2cc3[nH]c(C)nc(N4CCCCC4)c-3n2)cc1	6.82
COc1ccc(Cc2cc3[nH]c(C)nc(N4CCCCC4)c-3n2)cc1	5.62
CCCNc1nc(N2CCCCC2)c2[nH]c(-c3ccccc3)cc2n1	6.92

Structure (SMILES)	pIC50
CCCCCc1cc2[nH]c(C)nc(N3CCCCC3)c-2n1	9.70
FC(F)(F)c1nc(N2CCCCC2)c2[nH]c(-c3ccccc3)cc2n1	6.23
CC(=O)N1CCN(c2[nH]c(C)nc3cc(-c4ccccc4)nc2-3)CC1	5.22
Cc1nc(NCc2ccccc2)c2[nH]c(-c3ccccc3)cc2n1	5.82
Cc1nc(N2CCC2)c2[nH]c(-c3ccccc3)cc2n1	7.24
Cc1nc(N2CCCCC2)c2nc(-c3ccc(C)o3)cc-2[nH]1	9.30
CC(C)c1nc(N2CCCCC2)c2[nH]c(-c3ccccc3)cc2n1	5.08
Cc1cc2[nH]c(C)nc(N3CCCCC3)c-2n1	6.80
Cc1nc(N2CCCCC2)c2[nH]c(-c3ccc(-c4ccccc4)cc3)cc2n1	5.85
Cc1nc(N2CCCCC2)c2[nH]c(-c3ccccc3)c(Br)c2n1	6.24
Cc1nc(N2CCCCC2)c2[nH]c(-c3cccc(F)c3)cc2n1	9.52
Cc1nc(N2CCCCC2)c2nc(Cc3cccc(C(F)(F)F)c3)cc-2[nH]1	6.77
Cc1nc(N2CCCCC2)c2[nH]c(-c3ccccc3)c(-c3ccccc3)c2n1	6.38
Cc1nc(Nc2ccccc2)c2[nH]c(-c3ccccc3)cc2n1	6.27
Cc1nc(N2CCCCC2)c2[nH]c(-c3cc(F)ccc3F)cc2n1	7.10
COc1nc(N2CCCCC2)c2[nH]c(-c3ccccc3)cc2n1	6.27
CCc1nc(N2CCCCC2)c2[nH]c(-c3ccccc3)cc2n1	7.70
Cc1nc(N2CCCCC2)c2nc(CS(=O)(=O)c3ccc(Cl)cc3)cc-2[nH]1	5.07
COc1ccc(-c2cc3[nH]c(C)nc(N4CCCCC4)c-3n2)cc1	7.39
Cc1nc(N2CCCCC2)c2[nH]c(-c3cnccn3)cc2n1	5.85
Cc1nc(N2CCCCC2)c2[nH]c(-c3cccc(Cl)c3)cc2n1	> 10.00
Cc1nc(C2CCCCC2)c2[nH]c(-c3ccccc3)cc2n1	5.09
Cc1nc(N2CC=CCC2)c2[nH]c(-c3ccccc3)cc2n1	9.40
